Results on two compounds are retold here after ChEMBL document CHEMBL4359883, “4(1H)-quinolone derivatives overcome acquired resistance to anti-microtubule agents by targeting the colchicine site of β-tubulin” (Eur J Med Chem, 2019).

Active and inactive are the calls of the source. The rule behind the calls is not given here.

Data set [1] concerns NCI-H1975. Kind of data set: Induction of apoptosis in human NCI-H1975 cells assessed as PARP cleavage at 25 to 50 nM after 24 hrs by immunoblotting analysis. It counts as functional, cell-based.
Data set [2] deals with NCI-H1975. The experiment in a line: Induction of apoptosis in human NCI-H1975 cells assessed as increase in p-HH3 expression at 25 to 50 nM after 24 hrs by immunoblotting analysis. The data set is classed as functional, cell-based. (In general: In western blotting, separated proteins are transferred to a membrane and probed.)
In data set [3] the target is T1, Tubulin (Homo sapiens) (UniProt P68371+Q9H4B7+P0DPH7+P68366+Q13509+Q71U36+P04350+Q3ZCM7+P07437+P68363+Q9BQE3+Q6PEY2+Q13885+Q9BVA1+Q9BUF5). The experiment in a line: Inhibition of microtubule polymerization in human NCI-H1975 cells at 25 nM after 6 hr followed by DAPI staining based confocal microscopic analysis. It counts as cell-based. The essentials:
(§1)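 Cells exposed for 6 h, fixed in 3.7% paraformaldehyde, permeabilized with 0.1% Triton X-100. Stained with anti-α-tubulin (1:1000) overnight at 4 °C, FITC secondary 1 h at 37 °C, nuclei counterstained with DAPI. Imaged by confocal laser scanning microscopy.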

Data set [4] can be described thus: Toxicity in Balb/c mouse xenografted with human NCI-H1975 cells assessed as effect on body mass at 4 to 8 mg/kg, ip administered 3 times per week for 21 days. The data set is classed as organism-based. The following applies: in vivo, 504 h. The essentials: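 H1975 tumors grown in right flank of 6-week-old BALB/c nude mice; after establishment, 4 or 8 mg/kg compound dissolved in DMSO, or DMSO alone, given intraperitoneally three times a week. Body mass taken before each dose.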

The nature of data set [5]: Toxicity in Balb/c mouse xenografted with human MDA-MB-231 cells assessed as effect on body mass at 4 to 8 mg/kg, ip administered 3 times per week for 35 days. The following applies: in vivo, 840 h. The data set is classed as organism-based. In short, it runs like this: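 MDA-MB-231 tumors established in right flank of 6-week-old BALB/c nude mice; once established, 4 or 8 mg/kg compound in DMSO, or DMSO vehicle, injected intraperitoneally three times weekly. Body mass measured before each injection.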
(In general: In xenograft studies the graft and the host belong to different species.)

Data set [6] can be described thus: Toxicity in Balb/c mouse xenografted with human KBtax cells assessed as effect on body mass at 8 mg/kg, ip administered 3 times per week and measured after 21 days. It counts as organism-based. As to conditions: in vivo, 504 h. In short, it runs like this: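 KBtax cells (1×10^7) injected subcutaneously into right flank of 6-week-old BALB/c nude mice; after tumor establishment, compounds dissolved in DMSO given intraperitoneally three times a week for 21 days alongside DMSO vehicle group (n = 5 per group). Body mass recorded before each dose.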

Data set [7] deals with ATP-dependent translocase ABCB1 (Homo sapiens, UniProt P08183). The experiment in a line: Inhibition of P-gp efflux in human KBtax cells at 30 to 120 nM after 1 hr by flow cytometry. The data set is classed as cell-based. The essentials: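 KBtax cells (2.5×10^5 per test) loaded with rhodamine in cold medium on ice for 1 h. Then resuspended in 37 °C medium with compound and held 1 h at 37 °C for efflux. Retained fluorescence measured by flow cytometry; verapamil used as P-gp inhibitor reference.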
ATP-dependent translocase ABCB1, sequence (P08183 whole entry): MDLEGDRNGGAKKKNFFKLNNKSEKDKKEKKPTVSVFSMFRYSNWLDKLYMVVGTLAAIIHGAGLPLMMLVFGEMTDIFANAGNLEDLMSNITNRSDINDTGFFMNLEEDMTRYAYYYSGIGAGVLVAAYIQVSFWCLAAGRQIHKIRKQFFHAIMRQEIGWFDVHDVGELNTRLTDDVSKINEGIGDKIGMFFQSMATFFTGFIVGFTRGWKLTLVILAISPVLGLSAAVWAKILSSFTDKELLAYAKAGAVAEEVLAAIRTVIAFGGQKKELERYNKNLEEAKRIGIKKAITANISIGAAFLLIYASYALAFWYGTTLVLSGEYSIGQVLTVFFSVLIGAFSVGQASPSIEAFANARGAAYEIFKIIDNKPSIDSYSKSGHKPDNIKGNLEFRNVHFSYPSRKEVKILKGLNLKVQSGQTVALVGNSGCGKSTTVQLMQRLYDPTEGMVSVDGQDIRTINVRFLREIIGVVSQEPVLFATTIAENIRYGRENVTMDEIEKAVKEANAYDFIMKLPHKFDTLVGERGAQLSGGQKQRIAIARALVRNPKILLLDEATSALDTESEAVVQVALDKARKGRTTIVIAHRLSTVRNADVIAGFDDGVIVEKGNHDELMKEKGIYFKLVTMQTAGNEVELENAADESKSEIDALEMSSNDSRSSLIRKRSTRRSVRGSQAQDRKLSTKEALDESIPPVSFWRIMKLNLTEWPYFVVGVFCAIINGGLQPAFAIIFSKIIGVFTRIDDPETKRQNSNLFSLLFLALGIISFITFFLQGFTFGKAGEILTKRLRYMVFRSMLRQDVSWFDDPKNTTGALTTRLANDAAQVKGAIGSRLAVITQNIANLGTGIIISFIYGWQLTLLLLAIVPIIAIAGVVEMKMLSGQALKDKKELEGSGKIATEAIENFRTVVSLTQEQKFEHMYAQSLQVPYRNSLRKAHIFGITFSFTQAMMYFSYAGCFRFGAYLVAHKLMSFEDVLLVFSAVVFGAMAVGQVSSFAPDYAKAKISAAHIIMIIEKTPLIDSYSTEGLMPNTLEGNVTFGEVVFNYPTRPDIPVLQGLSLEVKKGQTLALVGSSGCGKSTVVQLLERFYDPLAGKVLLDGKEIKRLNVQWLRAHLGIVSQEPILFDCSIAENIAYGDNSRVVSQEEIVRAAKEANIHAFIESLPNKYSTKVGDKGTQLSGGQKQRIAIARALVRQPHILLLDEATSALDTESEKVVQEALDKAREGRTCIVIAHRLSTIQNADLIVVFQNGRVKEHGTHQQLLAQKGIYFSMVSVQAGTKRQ
(Flow cytometry measures light scatter and fluorescence of single cells or particles in a stream.)

A further data set has as its system A549. Kind of data set: Antiproliferative activity against human A549 cells assessed as reduction in cell viability after 72 hrs by MTS assay. The data set is classed as functional, cell-based. The following applies: A549, 72 h. The essentials:
(§2)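 Cells plated at 2000/well, cultured overnight, then exposed to a range of compound concentrations for 72 h. MTS reagent added for 1–4 h at 37 °C and absorbance read at 490 nm. Cultured in RPMI 1640 or DMEM with 10% heat-inactivated FBS under 5% CO2. Data are the mean of three determinations.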

For a further data set, the system named is PC-9. Kind of data set: Antiproliferative activity against human PC9 cells assessed as reduction in cell viability after 72 hrs by MTS assay. As to conditions: PC-9, 72 h. It counts as functional, cell-based. The essentials:
as §2

In a further data set the test system is SK-OV-3. The experiment in a line: Antiproliferative activity against human SKOV3 cells assessed as reduction in cell viability after 72 hrs by MTS assay. The data set is classed as functional, cell-based. As to conditions: SK-OV-3, 72 h. The essentials: as §2
The test system of a further data set is IGROV-1. Kind of data set: Antiproliferative activity against human IGROV1 cells assessed as reduction in cell viability after 72 hrs by MTS assay. The data set is classed as functional, cell-based. The following applies: IGROV-1, 72 h. In short, it runs like this:
as §2

Another data set relates to SAS. Kind of data set: Antiproliferative activity against human SAS cells assessed as reduction in cell viability after 72 hrs by MTS assay. The data set is classed as functional, cell-based. In short, it runs like this: as §2
Data set [8] is described as follows: Antiproliferative activity against human OECM1 cells assessed as reduction in cell viability after 72 hrs by MTS assay. The following applies: OECM1, 72 h. It counts as functional, cell-based. In short, it runs like this: as §2
A further data set deals with SW-620. Kind of data set: Antiproliferative activity against human SW620 cells assessed as reduction in cell viability after 72 hrs by MTS assay. It counts as functional, cell-based. As to conditions: SW-620, 72 h. In short, it runs like this:
as §2

The next data set relates to DU-145. Kind of data set: Antiproliferative activity against human DU145 cells assessed as reduction in cell viability after 72 hrs by MTS assay. The data set is classed as functional, cell-based. The following applies: DU-145, 72 h. The essentials: as §2
Data set [9] deals with CL1-0. Kind of data set: Antiproliferative activity against human CL1-0 cells assessed as reduction in colony formation after 14 days by crystal violet staining based assay. The data set is classed as functional, cell-based. In short, it runs like this:
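Seeded at 1000 cells/well, cultured overnight, then treated with 12.5–200 nM for 14 days. Colonies fixed in 3.7% paraformaldehyde, stained with 0.04% crystal violet and dissolved in DMSO, then absorbance read at 590 nm. Mean ± SD.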

Data set [10] relates to NCI-H1975. Kind of data set: Induction of apoptosis in human NCI-H1975 cells assessed as caspase 8 activation at 40 to 80 nM after 24 hrs by immunoblotting analysis. The data set is classed as functional, cell-based.
Data set [11] deals with CL1-0. Kind of data set: Induction of mitotic arrest in human CL1-0 cells assessed as increase in phospho-histone H3 expression at 20 to 40 nM after 24 hrs by immunoblotting analysis. It counts as functional, cell-based.
Data set [12] concerns NCI-H1975. The experiment in a line: Induction of mitotic arrest in human NCI-H1975 cells assessed as increase in phospho-histone H3 expression at 40 to 80 nM after 24 hrs by immunoblotting analysis. The data set is classed as functional, cell-based.
For data set [13], the system named is CL1-0. Kind of data set: Induction of mitotic arrest in human CL1-0 cells assessed as cyclin A expression at 20 to 40 nM after 24 hrs by immunoblotting analysis. It counts as functional, cell-based.
Data set [14] deals with NCI-H1975. Kind of data set: Induction of cell cycle arrest in human NCI-H1975 cells assessed as accumulation at mitotic phase after 24 hrs by high content imaging analysis. The data set is classed as functional, cell-based. In short, it runs like this: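 Cells exposed for 24 h, stained for phospho-histone H3 (S10), and imaged by high-content imaging. Mitotic index taken as the fraction of p-HH3-positive cells. Mean ± SD.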

In data set [15] the test system is CL1-0. The experiment in a line: Induction of morphological changes in human CL1-0 cells assessed as disruption of mitotic spindle arrangement at 20 nM after 6 hrs by DAPI staining based confocal microscopic analysis. It counts as functional, cell-based. The essentials: as §1
For data set [16], the target named is T1, Tubulin (Homo sapiens). The experiment in a line: Induction of microtubule depolymerization in human CL1-0 cells at 20 nM after 6 hrs by DAPI staining based DAPI staining based confocal microscopic analysis. It counts as cell-based. The essentials: as §1
Data set [17] concerns the target Tubulin alpha (Homo sapiens) (UniProt P0DPH7+P68366+Q71U36+P68363+Q9BQE3+Q6PEY2+A6NHL2+Q9NY65). Kind of data set: Induction of microtubule depolymerization in human CL1-0 cells assessed as increase in alpha tubulin soluble form by immunoblot analysis. The data set is classed as cell-based. In short, it runs like this: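 Lysate spun at 16,000 rpm for 15 min at room temperature. Soluble (monomer) and particulate (polymer) fractions immunoblotted for α-tubulin.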

Data set [18] deals with T1, Tubulin (Homo sapiens). The experiment in a line: Binding affinity to tubulin (unknown origin) assessed as reduction in colchicine fluorescence after 1 hr in presence of colchicine by fluorescence based assay. It counts as protein-complex assay. The essentials:
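Tubulin (3 µM) mixed with colchicine (3 µM) and incubated with varying compound concentrations in PEM buffer, pH 6.9, for 1 h at 37 °C. Fluorescence read at ex 365/em 435 nm; mean ± SD.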

As for `CCOC(=O)c1ccc2[nH]c(-c3cccc(F)c3)cc(=O)c2c1`, the result in the data set with NCI-H1975 [1] and in the data set on NCI-H1975 [2] was Active. Moreover, the inhibition entry on Tubulin (Homo sapiens) [3] was “Active”. Moreover, the Activity result in data set [4], in [5] and in data set [6] was “Non-Toxic” throughout. For the same compound, the “inhibition (INH)” value in data set [7] is recorded as “Not Active”.
The term IC50 denotes the concentration that inhibits the measured activity by half. `CCOC(=O)c1ccc2nc(-c3ccccc3)cc(O)c2c1`: the IC50 in the data set with A549 amounted to 20 nM; in the data set on PC-9, 17 nM; with SK-OV-3, 50 nM; with IGROV-1, 84 nM; with SAS, 78 nM; in data set [8], 52 nM. Moreover, the values for the IC50 with SW-620 and in the data set on DU-145 were 35 nM and 47 nM, respectively. Moreover, the outcome (in the data set with CL1-0 [9]; in the data set on CL1-0 [11]; in the data set on NCI-H1975 [12]; in the data set with CL1-0 [15]; on Tubulin (Homo sapiens) [16]; in data set [17]) was Active. Also, the outcome in the data set on NCI-H1975 [10] and with CL1-0 [13] was inactive. Moreover, the Activity entry in the data set on NCI-H1975 [14] and at Tubulin (Homo sapiens) [18] was “Dose-dependent effect” throughout.
